# Gli-Sufu antag – antagonists of Gli-Sufu signaling. Sufu-KO-LIGHT fibroblasts, Gli luciferase reporter luminescence. inhibition, % at 5 µM. actives 0.74% (n = 340,000). AID 588413;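 active means inhibition above about 55%, limit read from the data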;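 further: 0% = DMSO-treated cells and 100% = wells with medium but no cells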
# NR2E3 ag-1 – activates human photoreceptor nuclear receptor NR2E3 | Q9Y5X4 | GST-NR2E3/biotin-RetCOR TR-FRET, 1536-well | inhibition of corepressor binding, % at 4.78 µM | actives 0.12% (n = 320,000) | AID 2300;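 active means percent inhibition above the cutoff of mean plus 3 SD of all tested compounds, set per screening campaign, cut at about 20% in these data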;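 further: 0% = DMSO wells and 100% = biotin wells as full block of FRET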
# Target sequence (Q9Y5X4 whole entry, looked up): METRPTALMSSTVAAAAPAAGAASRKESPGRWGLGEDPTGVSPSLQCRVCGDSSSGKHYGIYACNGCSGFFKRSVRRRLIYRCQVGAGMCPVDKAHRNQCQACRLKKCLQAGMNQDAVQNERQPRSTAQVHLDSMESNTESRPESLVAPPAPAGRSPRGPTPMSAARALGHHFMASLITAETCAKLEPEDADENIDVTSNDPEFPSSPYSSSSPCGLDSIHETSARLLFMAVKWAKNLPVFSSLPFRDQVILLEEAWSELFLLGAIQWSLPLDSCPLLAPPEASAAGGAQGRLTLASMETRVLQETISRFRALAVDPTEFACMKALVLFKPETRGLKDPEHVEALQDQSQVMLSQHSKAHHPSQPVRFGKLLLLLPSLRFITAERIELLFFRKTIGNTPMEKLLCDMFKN
#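 Material: NR2E3–RetCOR corepressor complex | Quantity: 1.35 nM GST-tagged NR2E3 final | Schedule: 5 h at 4 °C | Replication: Singlicate compound wells | Reagent: RetCOR corepressor, biotinylated, 7 nM | Controls: Biotin wells as high control, 0.6% DMSO wells as low control | Signal: TR-FRET, Eu(K)-anti-GST donor, streptavidin-D2 acceptor, ex 340, em 617/671 nm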
# NR2E3 ag-2 – activates human NR2E3 receptor; CHO-S Gal4-NCOR/VP16-NR2E3 two-hybrid, luciferase; inhibition of corepressor binding, % at 3.98 µM; Q9Y5X4; AID 602229; actives 0.35% (n = 360,000);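 active means inhibition above the mean of all tested compounds plus 3 SD, cut at about 70% in these data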;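 further: 0% = DMSO with NR2E3 transfected cells and 100% = cells lacking NR2E3 construct; higher means lower luciferase signal from less NR2E3 corepressor binding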
# Jurkat NFkB inh – inhibitors of the PMA/ionomycin-induced NF-kB reporter in Jurkat cells | PMA/ionomycin-induced NF-kB luciferase reporter, luminescence | inhibition, % at 4 µM | actives 0.53% (n = 330,000); in the data active means inhibition above about 50%
# 697 NFkB inh – inhibitors of the PMA/ionomycin-induced NF-kB reporter in 697 B cells; 697 B-cell NF-kB luciferase reporter, 16 h; inhibition, % at 4 µM; actives 0.33% (n = 330,000); AID 435022; in the data active means inhibition above about 35%
# GalR3 antag – human GalR3 antagonism. O60755. AID 651719. inhibition, % at 3 µM. actives 0.44% (n = 360,000). HEK293 GalR3-CNG cAMP membrane potential fluorescence; galR3 body fused to GalR1 C-terminus;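 active means inhibition above the screen-wide average plus 3 SD, cut at about 13% in these data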;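 further: forskolin and galanin both at EC90 stimulate the cells; cAMP rise reported by CNG channel membrane potential dye signal; 0% = forskolin plus galanin with DMSO and 100% = forskolin alone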
# GalR3 conf – GalR3 (human) antagonism, confirmation; shares compounds with GalR3 antag; HEK293 GalR3 CNG cAMP biosensor, membrane potential fluorescence; galR3 fused to GalR1 carboxy tail; challenged with forskolin and galanin at EC90; inhibition, % at 3 µM; actives 59% (n = 1,600);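 active means inhibition above the primary screen's cutoff, the mean inhibition of all screened compounds plus 3 SD, cut at about 13% in these data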;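 further: 0% = forskolin plus galanin and 100% = forskolin alone with DMSO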
# HEK-CNG parental – counter-screen for GalR3 antagonists: nonspecific agonists in parental HEK-CNG cells; shares compounds with GalR3 antag; HEK293-CNG parental cells, cAMP membrane potential fluorescence; normalised: DMSO wells 0%, forskolin wells 100%; activation, % at 3 µM; actives 10% (n = 1,600); AID 652268; in the data active means activation above about 1.3%
# An asterisk follows results filed as active; x = no result given. Only some compounds are listed: those with a hit (about 1.8% of all), similar ones and a draw of the others.
SMILES,Gli-Sufu antag,NR2E3 ag-1,NR2E3 ag-2,Jurkat NFkB inh,697 NFkB inh,GalR3 antag,GalR3 conf,HEK-CNG parental
O=Cc1c(Cl)nc2ccccn12,-1,-1,-17,-11,0,-4,x,x
COc1cnc(-c2ccccn2)nc1Oc1ccccc1Cl,6,1,0,-10,-27,-5,x,x
Cc1cc(C)cc(OCc2nc3ncc(Br)cc3[nH]2)c1,-8,4,-71,49,-84,-7,x,x
CCOc1ccc(-c2cc(C(=O)Nc3ccc(C)c(NS(C)(=O)=O)c3)[nH]n2)c(C)c1,x,x,-3,x,x,14*,99*,-1
CC(=O)c1ccc(S(=O)(=O)N2CCN(C(C)=O)CC2)cc1,0,1,22,3,0,16*,1,0
O=C(CSC1=NCCS1)N1CCN(c2ccc(Cl)cc2)CC1,7,3,3,23,-21,45*,46*,0
Cc1ccc(C)c(N(C)C(=O)c2cc3c(=O)[nH]c4ccc(C)cc4c3s2)c1,4,3,-23,-28,-14,16*,19*,3.2*
O=C(Nc1scc(-c2ccc(F)cc2)c1C(=O)O)c1ccco1,-4,5,-58,-5,-46,1,x,x
Cc1ccc(-n2c(=O)cc(N3CCN(C(=O)c4ccco4)CC3)[nH]c2=O)cc1,0,2,-23,5,8,15*,0,0
O=C1NC(c2ccc(Br)cc2)c2c(-c3ccccc3)n[nH]c21 (stereo not drawn),x,x,x,x,x,-8,x,x
Cc1ccccc1NC(=O)CCCNC(=O)c1ccc(Cl)cc1,-16,0,3,8,-8,-9,x,x
O=C(NCC1CCN(Cc2ccc(Cl)cc2)CC1)C1CCCN(c2ncnc3c2nc2n3CCCCC2)C1 (stereo not drawn),45,0,-9,29,-57,62*,84*,2.0*
COc1cc(C(=O)N/N=C/c2sccc2C)cc(OC)c1OC,25,x,14,x,x,14*,9,1.8*
COc1ccc(C=CC(=O)c2c(N)n(C)c(=O)n(C)c2=O)cc1,x,x,x,x,x,-8,x,x
O=Nc1ccc(Cl)cn1,x,x,x,x,x,-8,x,x
CC(C(=O)Nc1ccccc1-c1ccccc1)N1CCN(S(=O)(=O)c2ccccc2)CC1 (stereo not drawn),9,1,0,2,11,-6,x,x
Cc1ccc(O)c(NC(=O)C2CCCN2C(=O)OCc2ccccc2)c1 (stereo not drawn),-3,-1,-7,6,-19,-6,x,x
O=C(CSc1nc2nn(-c3ccccc3)c(=O)c-2c2n1CCCCC2)NCCc1ccccc1,6,-2,-46,-3,9,-6,x,x
O=C(Nc1ccc(Br)cc1F)c1ccncc1,-81,1,-18,-11,3,22*,15*,0
Cc1ccc(CN2CCN(/N=C/c3ccc(C(F)(F)F)cc3)CC2)cc1,5,-1,14,9,19,16*,3,0
Cc1cccc(C)c1NC(=O)N1CCN(c2nc3ccccc3s2)CC1,-1,1,-16,31,-48,39*,2,0
N#Cc1c(N)nc2c3c(sc(=N)c2c1N)NC(=O)CC3c1ccccc1 (stereo not drawn),-6,8,-13,4,-5,22*,25*,0
Cc1ccc(Oc2ccccc2NC(=O)CSCC(=O)Nc2cc(C)on2)cc1,1,0,-6,25,-28,84*,68*,0
CN(CCO)c1cc(Sc2nc3ccccc3s2)c2nonc2c1[N+](=O)[O-],9,7,33,2,-16,28*,51*,1
CC(C)C[C@@H]1COc2cc(NCCO)ccc2S(=O)(=O)N1,x,x,x,x,x,-2,x,x
